Here are results for 31 compounds from ChEMBL document CHEMBL1157591, “Selective benzimidazole inhibitors of the antigen receptor-mediated NF-kappaB activation pathway” (Bioorg Med Chem, 2010).

The term IC50 denotes the concentration needed to halve the response being measured. Read a high IC50 as lower potency. The term half-life denotes how long it takes for the measured level to halve.

The nature of data set [1]: Inhibition of antigen receptor-mediated NF-kappaB activity in HEK293 cells after 16 hrs by luciferase reporter gene assay. The conditions noted are these: Homo sapiens, HEK293, 16 h.
The target in a further data set is Cytochrome P450 3A4 (Homo sapiens, UniProt P08684). In words: Inhibition of CYP3A4-mediated hydroxylation of testosterone in human liver microsomes in NADPH co-factor system by RP-HPLC. It is filed as ADME, Microsome.
Cytochrome P450 3A4, sequence (P08684 whole entry): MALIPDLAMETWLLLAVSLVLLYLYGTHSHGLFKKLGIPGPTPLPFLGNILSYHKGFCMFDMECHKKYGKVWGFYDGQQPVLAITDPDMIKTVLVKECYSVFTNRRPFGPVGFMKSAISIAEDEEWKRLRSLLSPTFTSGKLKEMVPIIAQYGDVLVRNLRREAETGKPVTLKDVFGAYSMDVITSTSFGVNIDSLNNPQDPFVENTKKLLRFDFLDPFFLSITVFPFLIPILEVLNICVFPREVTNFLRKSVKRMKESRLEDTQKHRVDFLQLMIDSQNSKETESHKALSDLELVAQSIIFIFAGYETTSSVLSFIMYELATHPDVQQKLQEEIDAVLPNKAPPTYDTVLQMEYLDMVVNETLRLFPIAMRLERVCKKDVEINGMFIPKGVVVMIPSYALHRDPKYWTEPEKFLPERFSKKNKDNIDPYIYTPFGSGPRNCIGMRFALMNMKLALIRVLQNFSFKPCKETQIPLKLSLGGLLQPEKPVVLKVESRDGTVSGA
Data set [2] is described as follows: Metabolic stability in human liver S9 fraction in UDPG co-factor system by RP-HPLC. Format: ADME, subcellular. Put shortly: (§1)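 Glucuronidation with UDPG cofactor plus lecithin, using HLM or S9 in 50 mM potassium phosphate pH 7.4 at 37 °C with shaking. Started by adding HLM/S9. Aliquots at 0–60 min stopped in cold acetonitrile and run in duplicate. Parent disappearance followed by RP-HPLC.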

The nature of data set [3]: Metabolic stability in human liver S9 fraction in PAPS co-factor system by RP-HPLC. It is filed as ADME, subcellular. Put shortly: (§2)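 Substrate at 100 µM with HLM or S9 at 1.6 mg/mL and 100 µM PAPS in 50 mM Tris–HCl pH 7.4, 37 °C. Started by adding HLM/S9. Aliquots at 0, 5, 15, 30, 45 and 60 min stopped in cold acetonitrile and run in duplicate. Sulfation taken from parent disappearance by RP-HPLC.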

Data set [4] is described as follows: Metabolic stability in human liver S9 fraction assessed as half life in NADPH co-factor system by RP-HPLC. It is filed as ADME, subcellular. Put shortly: (§3)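 Substrate at 100 µM with human liver microsomes or S9 at 1.6 mg/mL, NADPH-generating system (NADP+, 400 µM glucose-6-phosphate, DETAPAC, 4 IU/mL G6P dehydrogenase), 50 mM potassium phosphate pH 7.4, 37 °C with shaking. Started by adding HLM/S9. Aliquots at 0–60 min stopped in cold acetonitrile and run in duplicate. Parent loss measured by RP-HPLC.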

In data set [5] the test system is Liver microsomes. In words: Metabolic stability in human liver microsomes in UDPG co-factor system by RP-HPLC. It is filed as ADME, Microsome. Put shortly:
as §1
On the technique in general: Liver microsomes are a subcellular fraction often used to study metabolism.

Data set [6] has as its system Liver microsomes. In words: Metabolic stability in human liver microsomes in PAPS co-factor system by RP-HPLC. Format: ADME, Microsome. Put shortly: as §2
Data set [7] is described as follows: Metabolic stability in human liver microsomes assessed as half life in NADPH co-factor system by RP-HPLC. It is filed as ADME, Microsome. Put shortly: as §3

In data set [1], `CCC1C(C)CN(c2nc3cc(C)c(C)cc3n2CC(=O)c2cc(C(C)(C)C)c(O)c(C(C)(C)C)c2)C1C` (centres undefined) came in with a half-inhibitory concentration (IC50) above 5 µM.

Turning to `COc1c(C(C)(C)C)cc(C(=O)Cn2c(NCCCO)nc3cc(C)c(C)cc32)cc1C(C)(C)C`, the IC50 is 67 µM on Cytochrome P450 3A4 and 0.07 µM in data set [1].

Compound `Cc1cc2nc(N3CCC(Cc4ccccc4)CC3)n(CC(=O)c3cc(C(C)(C)C)c(O)c(C(C)(C)C)c3)c2cc1C` came in with an IC50 in data set [1] above 5 µM.

Take `Cc1cc2nc(N3CC(C)CC(C)C3)n(CC(=O)c3cc(C(C)(C)C)c(O)c(C(C)(C)C)c3)c2cc1C` (centres undefined): the IC50 in data set [1] was above 5 µM.

Consider `Cc1cc2nc(N3CCN(Cc4ccccc4)CC3)n(CC(=O)c3cc(C(C)(C)C)c(O)c(C(C)(C)C)c3)c2cc1C`, for which the Stability result (in data set [2]; in data set [3]; with Liver microsomes [5]; in the data set on Liver microsomes [6]) was “Stable” in each case. Moreover, the 50% inhibitory concentration (IC50) in data set [1] was above 5 µM. Also, the half-life in data set [4] is 4.4 h.

As to `Cc1cc2nc(N3CCC(C)CC3)n(CC(=O)c3cc(C(C)(C)C)c(O)c(C(C)(C)C)c3)c2cc1C`, the IC50 in data set [1] was above 5 µM.

Compound `CCCCNc1nc2cc(C)c(C)cc2n1CC(=O)c1cc(C(C)(C)C)c(O)c(C(C)(C)C)c1` displayed an IC50 in data set [1] of 0.1 µM.

For the compound `COCCCNc1nc2cc(C)c(C)cc2n1CC(=O)c1cc(C(C)(C)C)c(O)c(C(C)(C)C)c1`, the results for the IC50 (against Cytochrome P450 3A4; in data set [1]) were 97 µM and 0.25 µM, respectively.

On to `Cc1cc2nc(N3CCCC(C)C3)n(CC(=O)c3cc(C(C)(C)C)c(O)c(C(C)(C)C)c3)c2cc1C` (centres undefined), for which the half-maximal inhibitory concentration (IC50) in data set [1] was above 5 µM.

In data set [1], `COCCCNc1nc2cc(C)c(C)cc2n1CC(=O)c1ccc(O)cc1` registered an IC50 above 5 µM.

As for `CCN1CCN(c2nc3cc(C)c(C)cc3n2CC(=O)c2cc(C(C)(C)C)c(O)c(C(C)(C)C)c2)CC1`, the IC50 in data set [1] was above 5 µM.

The compound `Cc1cc2nc(N3CCCCC3C)n(CC(=O)c3cc(C(C)(C)C)c(O)c(C(C)(C)C)c3)c2cc1C` (centres undefined) displayed an IC50 in data set [1] above 5 µM.

As for `C[C@]12CC[C@H]3[C@@H](CCC4=CC(=O)CC[C@@]43C)[C@@H]1CC[C@@H]2O` [TESTOSTERONE], the half-life in data set [7] is 0.8 h.

`Cc1cc2nc(N3CCCCC3CO)n(CC(=O)c3cc(C(C)(C)C)c(O)c(C(C)(C)C)c3)c2cc1C` (centres undefined) came in with an IC50 in data set [1] above 5 µM.

Turning to `COCCCNc1nc2cc(C)c(C)cc2n1CC(=O)c1cc(C(C)(C)C)c(OC)c(C(C)(C)C)c1`, the IC50 in data set [1] came out at 0.25 µM.

In data set [1], `Cc1cc2nc(N3CCCCC3CN(C)C)n(CC(=O)c3cc(C(C)(C)C)c(O)c(C(C)(C)C)c3)c2cc1C` (centres undefined) had an IC50 above 5 µM.

With `Cc1cc2nc(NCCCO)n(CC(=O)c3cc(C(C)(C)C)c(O)c(C(C)(C)C)c3)c2cc1C`, the Stability result (in data set [2]; in data set [3]; in the data set with Liver microsomes [5]; in the data set with Liver microsomes [6]) was “Stable” each time. Also, 0.07 µM corresponded to half-maximal inhibition in data set [1] (IC50). Further, the half-life in data set [4] was 15.2 h; in data set [7] it was 5.5 h.

Regarding `COC[C@@H]1CCCN1c1nc2cc(C)c(C)cc2n1CC(=O)c1cc(C(C)(C)C)c(O)c(C(C)(C)C)c1`, the IC50 in data set [1] was above 5 µM.

For the compound `Cc1cc2nc(N3CCC(O)C3)n(CC(=O)c3cc(C(C)(C)C)c(O)c(C(C)(C)C)c3)c2cc1C` (centres undefined), the IC50 in data set [1] is above 5 µM.

`COc1ccccc1N1CCN(c2nc3cc(C)c(C)cc3n2CC(=O)c2cc(C(C)(C)C)c(O)c(C(C)(C)C)c2)CC1` showed an IC50 in data set [1] above 5 µM.

`C#CCNc1nc2cc(C)c(C)cc2n1CC(=O)c1cc(C(C)(C)C)c(O)c(C(C)(C)C)c1` gave an IC50 in data set [1] above 8 µM.

The compound `Cc1cc2nc(N3CCC[C@H]3CN3CCCC3)n(CC(=O)c3cc(C(C)(C)C)c(O)c(C(C)(C)C)c3)c2cc1C` showed a half-maximal inhibitory concentration (IC50) in data set [1] above 5 µM.

Consider `COCCCNc1nc2cc(C)c(C)cc2n1CC(=O)c1cc(C)c(O)c(C)c1`, for which the IC50 in data set [1] was above 5 µM.

Turning to `Cc1cc2nc(N3CCN(CCO)CC3)n(CC(=O)c3cc(C(C)(C)C)c(O)c(C(C)(C)C)c3)c2cc1C`, the Stability result (in data set [2]; in data set [3]; with Liver microsomes [5]; in the data set on Liver microsomes [6]) was “Stable” in each case. Moreover, the IC50 in data set [1] was above 5 µM. Also, the half-life in data set [4] is 4.6 h.

In data set [1], `Cc1cc2nc(N3CCOCC3)n(CC(=O)c3cc(C(C)(C)C)c(O)c(C(C)(C)C)c3)c2cc1C` registered an IC50 above 5 µM.

On to `Cc1cc2nc(NCCCO)n(CC(=O)c3cc(C)c(O)c(C)c3)c2cc1C`, for which the IC50 in data set [1] is above 5 µM.

In data set [1], `Cc1cc2nc(N3CCCCC3)n(CC(=O)c3cc(C(C)(C)C)c(O)c(C(C)(C)C)c3)c2cc1C` gave an IC50 above 5 µM.

Turning to `Cc1cc2nc(N3CCCC3)n(CC(=O)c3cc(C(C)(C)C)c(O)c(C(C)(C)C)c3)c2cc1C`, the IC50 in data set [1] is above 5 µM.

For the compound `Cc1cc2nc(N3CCC(O)CC3)n(CC(=O)c3cc(C(C)(C)C)c(O)c(C(C)(C)C)c3)c2cc1C`, the IC50 in data set [1] is above 5 µM.

Regarding `Cc1cc2nc(N3CCN(C)CC3)n(CC(=O)c3cc(C(C)(C)C)c(O)c(C(C)(C)C)c3)c2cc1C`, the IC50 in data set [1] is above 5 µM.

In the case of `Cc1cc2nc(NCCCO)n(CC(=O)c3ccc(O)cc3)c2cc1C`, the half-maximal inhibitory concentration (IC50) in data set [1] is above 5 µM.
